Laboratory results reported in ChEMBL document CHEMBL4396869, “Design and Synthesis of Selective Phosphodiesterase 4D (PDE4D) Allosteric Inhibitors for the Treatment of Fragile X Syndrome and Other Brain Disorders” (J Med Chem, 2019).

Legend:
[1] = Drug level in human hepatocytes treated with 2-(4-((2-(3-Chlorophenyl)-6-ethylpyrimidin-4-yl)methyl)phenyl)acetamide assessed as metabolite formation measured after 4 hrs by LC-UV/MS/MS analysis; type: ADME, cell-based, Hepatocyte
How it was run: (§1)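 Metabolite identification: cryopreserved hepatocytes from male Wistar rat or human, 0.5×10^6 cells/mL in suspension, incubated 4 h at 37 °C; incubation medium analysed by LC-UV/MS/MS.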

[2] = Drug level in Wistar rat hepatocytes treated with 2-(4-((2-(3-Chlorophenyl)-6-ethylpyrimidin-4-yl)methyl)phenyl)acetamide assessed as metabolite formation measured after 4 hrs by LC-UV/MS/MS analysis; type: ADME, cell-based, Hepatocyte; how it was run: as §1

CCc1cc(Cc2ccc(CC(=O)O)cc2)nc(-c2cccc(Cl)c2)n1
Drug metabolism [1]: Metabolite_Detected
Drug metabolism [2]: Metabolite_Detected
